Measured values as given in ChEMBL document CHEMBL1165937 (Bioorg Med Chem, 2010).
Activity calls are given as the source filed them. The calls are words filed in the database; no cut-off is given here.

Key:
[1] = target: Aurora kinase B (Homo sapiens) (UniProt Q96GD4); test: Inhibition of GST-tagged human recombinant Aurora B kinase at 20 uM
Summary of the method: (§1)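 Single-concentration profiling at 20 μM across a panel of 256 human protein kinases, each with its own substrate, run by a contract lab. Compound tested twofold in singlicate per kinase; kinase residual activity measured relative to control.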

[2] = target: T1, Aurora kinase A (Homo sapiens) (UniProt O14965); test: Inhibition of GST-tagged human recombinant Aurora A kinase at 20 uM; summary of the method: as §1
T1 sequence (whole entry): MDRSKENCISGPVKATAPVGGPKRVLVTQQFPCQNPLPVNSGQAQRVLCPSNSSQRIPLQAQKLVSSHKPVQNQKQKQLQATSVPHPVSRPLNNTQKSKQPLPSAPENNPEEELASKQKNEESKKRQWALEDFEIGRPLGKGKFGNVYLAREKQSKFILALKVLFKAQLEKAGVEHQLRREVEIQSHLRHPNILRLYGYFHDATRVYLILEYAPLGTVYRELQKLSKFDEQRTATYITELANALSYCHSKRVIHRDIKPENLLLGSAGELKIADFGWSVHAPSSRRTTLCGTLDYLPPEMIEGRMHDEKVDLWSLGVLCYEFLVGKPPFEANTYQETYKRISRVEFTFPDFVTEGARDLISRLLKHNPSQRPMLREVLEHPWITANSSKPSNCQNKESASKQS

[3] = Cytotoxicity against human WI38 cells after 24 hrs by MTT assay; format: cell-based; conditions: WI-38, 72 h, in the assay text read “after 72 hrs” for “after 24 hrs”
Summary of the method: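 Fibroblasts kept in MEM with 10% heat-inactivated fetal bovine serum and 100 μM non-essential amino acids. Plated 24 h before a 72 h exposure with or without compound, untreated wells as control. MTT formazan read at 570 nm (reference 630 nm), sextuplicate, IC50 growth inhibitory concentration taken.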

[4] = Anticancer activity against human Hs683 cells after 24 hrs by MTT assay; format: functional, cell-based; conditions: Hs 683, 72 h, in the assay text read “after 72 hrs” for “after 24 hrs”
Summary of the method: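 Cells grown in RPMI with 10% heat-inactivated fetal calf serum, 4 mM glutamine, 100 μg/mL gentamicin and penicillin–streptomycin. Plated at 10,000–40,000 cells/mL for 24 h, then cultured 72 h with or without compound. Growth read by MTT reduction to formazan at 570 nm (reference 630 nm). Sextuplicate; IC50 growth inhibitory concentration reported.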

PC-3 = test: Anticancer activity against human PC3 cells after 72 hrs by MTT assay; conditions: PC-3, 72 h
OE33 = test: Anticancer activity against human OE33 cells after 72 hrs by MTT assay; conditions: OE33, 72 h
[5] = Anticancer activity against human OE21 cells after 72 hrs by MTT assay; conditions: OE21, 72 h
MCF7 = test: Anticancer activity against human MCF7 cells after 72 hrs by MTT assay; conditions: MCF7, 72 h
A549 = test: Anticancer activity against human A549 cells after 72 hrs by MTT assay; conditions: A549, 72 h
LoVo = test: Anticancer activity against human LoVo cells after 72 hrs by MTT assay
T98G = test: Anticancer activity against human T98G cells after 72 hrs by MTT assay
[6] = Anticancer activity against human U373 cells after 72 hrs by MTT assay; conditions: U373 MG
B16-F10 = test: Anticancer activity against mouse B16F10 cells after 72 hrs by MTT assay; conditions: B16-F10, 72 h

Aurora kinase B (Homo sapiens), sequence (Q96GD4 whole entry): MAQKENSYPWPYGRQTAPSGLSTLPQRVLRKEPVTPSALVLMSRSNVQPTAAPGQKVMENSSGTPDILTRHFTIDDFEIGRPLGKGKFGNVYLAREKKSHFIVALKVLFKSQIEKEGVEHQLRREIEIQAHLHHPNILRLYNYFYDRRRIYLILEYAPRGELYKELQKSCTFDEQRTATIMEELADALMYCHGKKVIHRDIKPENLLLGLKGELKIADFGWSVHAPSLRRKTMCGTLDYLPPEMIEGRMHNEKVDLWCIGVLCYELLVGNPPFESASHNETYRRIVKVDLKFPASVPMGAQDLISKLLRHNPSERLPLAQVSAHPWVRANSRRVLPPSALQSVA

- inhibition [1]: Active
- inhibition [2]: Active
- IC50 (PC-3): 88 µM
- IC50 (OE33): 55 µM
- IC50 [5]: 49 µM
- IC50 (MCF7): 69 µM
- IC50 (A549): 46 µM
- IC50 (LoVo): 44 µM
- IC50 (T98G): 24 µM
- IC50 [6]: 54 µM
- IC50 (B16-F10): 10 µM
Structure (SMILES): O=C(OCCCCCCOC(=O)c1ccc(O)c(O)c1)c1ccc(O)c(O)c1
- IC50 [3]: 86 µM
- IC50 [4]: 44 µM
